{"source": "paper PMC6880868", "about": "(Cancer cell, 2019)", "key": {"MOLM-16": {"test_system": "MOLM-16", "experiment": "4-day CellTiter Glo cell viability assay, MOLM-16", "assay_type": "cell-based", "conditions": "Homo sapiens, MOLM16, 96 h, read-out: IC50, growth inhibition"}, "[1]": {"test_system": "transcriptional activity of STAT3", "experiment": "STAT3-luciferase reporter assay", "assay_type": "cell-based, human"}, "STAT3 [2]": {"target": "T1, STAT3 (Homo sapiens, UniProt P40763)", "experiment": "STAT3 protein degradation in human cells", "assay_type": "cell-based", "conditions": "for effect on SD-36-induced depletion of STAT3 protein: co-treatment with SD-36; for effect on the levels of STAT3 protein: 10 μM, 3 hr MOLM-16 or 24 hr SU-DHL-1", "outline": "(§1)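 Treated cells were lysed in cell lysis buffer, resolved by SDS-PAGE, transferred to PVDF and probed by immunoblotting.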"}, "[3]": {"test_system": "leukemia and lymphoma cell lines", "experiment": "4-day CellTiter Glo cell viability assay, leukemia and lymphoma cell line panel", "assay_type": "cell-based, human"}, "[4]": {"target": "monomeric and dimeric STAT3 protein (Homo sapiens, UniProt P40763)", "sequence (P40763 whole entry)": "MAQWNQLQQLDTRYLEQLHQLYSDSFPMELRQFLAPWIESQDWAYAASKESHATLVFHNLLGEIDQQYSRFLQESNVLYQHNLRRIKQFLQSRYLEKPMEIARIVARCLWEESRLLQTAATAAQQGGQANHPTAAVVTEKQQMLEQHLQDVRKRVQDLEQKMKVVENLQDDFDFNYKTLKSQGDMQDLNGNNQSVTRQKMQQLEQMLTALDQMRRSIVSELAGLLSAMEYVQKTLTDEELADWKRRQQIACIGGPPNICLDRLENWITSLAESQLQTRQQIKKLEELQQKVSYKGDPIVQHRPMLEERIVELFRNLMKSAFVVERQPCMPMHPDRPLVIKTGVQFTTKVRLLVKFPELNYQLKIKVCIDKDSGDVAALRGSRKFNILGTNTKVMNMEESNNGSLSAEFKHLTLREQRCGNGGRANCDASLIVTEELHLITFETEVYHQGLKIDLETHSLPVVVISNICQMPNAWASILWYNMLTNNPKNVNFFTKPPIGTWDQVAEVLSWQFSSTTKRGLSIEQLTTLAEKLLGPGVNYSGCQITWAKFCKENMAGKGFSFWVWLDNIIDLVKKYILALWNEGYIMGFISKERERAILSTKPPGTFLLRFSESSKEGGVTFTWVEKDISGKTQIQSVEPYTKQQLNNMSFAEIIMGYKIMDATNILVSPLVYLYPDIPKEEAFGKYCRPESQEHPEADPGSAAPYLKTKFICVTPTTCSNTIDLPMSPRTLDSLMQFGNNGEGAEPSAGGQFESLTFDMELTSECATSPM", "experiment": "Native electrophoresis and immunoblotting of STAT3 monomer/dimer", "assay_type": "cell-based", "conditions": "MOLM-16, 5 hr"}, "STAT1": {"target": "STAT1 (Homo sapiens, UniProt P42224)", "sequence (P42224 132-713)": "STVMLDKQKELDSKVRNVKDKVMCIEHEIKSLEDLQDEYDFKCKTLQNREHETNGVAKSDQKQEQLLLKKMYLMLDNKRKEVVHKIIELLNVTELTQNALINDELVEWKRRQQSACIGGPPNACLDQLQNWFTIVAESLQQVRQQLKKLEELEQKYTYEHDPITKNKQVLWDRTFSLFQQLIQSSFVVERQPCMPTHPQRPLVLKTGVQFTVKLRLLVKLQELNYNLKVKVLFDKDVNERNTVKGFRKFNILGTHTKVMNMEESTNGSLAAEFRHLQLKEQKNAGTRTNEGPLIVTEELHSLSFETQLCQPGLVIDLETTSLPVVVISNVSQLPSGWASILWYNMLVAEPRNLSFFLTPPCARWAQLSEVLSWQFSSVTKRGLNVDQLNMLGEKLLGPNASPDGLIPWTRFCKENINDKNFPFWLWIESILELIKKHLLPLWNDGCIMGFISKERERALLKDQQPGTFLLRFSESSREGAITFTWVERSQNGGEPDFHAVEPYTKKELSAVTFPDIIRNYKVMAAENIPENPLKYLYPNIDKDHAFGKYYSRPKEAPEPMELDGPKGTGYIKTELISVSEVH", "experiment": "Bio-Layer Interferometry binding, STAT1", "outline": "(§2)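 Purified recombinant human STAT proteins were biotinylated, then direct binding of the test compound was measured by Bio-Layer Interferometry to give Kd.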"}, "STAT4": {"target": "STAT4 (Homo sapiens, UniProt Q14765)", "sequence (Q14765 133-705)": "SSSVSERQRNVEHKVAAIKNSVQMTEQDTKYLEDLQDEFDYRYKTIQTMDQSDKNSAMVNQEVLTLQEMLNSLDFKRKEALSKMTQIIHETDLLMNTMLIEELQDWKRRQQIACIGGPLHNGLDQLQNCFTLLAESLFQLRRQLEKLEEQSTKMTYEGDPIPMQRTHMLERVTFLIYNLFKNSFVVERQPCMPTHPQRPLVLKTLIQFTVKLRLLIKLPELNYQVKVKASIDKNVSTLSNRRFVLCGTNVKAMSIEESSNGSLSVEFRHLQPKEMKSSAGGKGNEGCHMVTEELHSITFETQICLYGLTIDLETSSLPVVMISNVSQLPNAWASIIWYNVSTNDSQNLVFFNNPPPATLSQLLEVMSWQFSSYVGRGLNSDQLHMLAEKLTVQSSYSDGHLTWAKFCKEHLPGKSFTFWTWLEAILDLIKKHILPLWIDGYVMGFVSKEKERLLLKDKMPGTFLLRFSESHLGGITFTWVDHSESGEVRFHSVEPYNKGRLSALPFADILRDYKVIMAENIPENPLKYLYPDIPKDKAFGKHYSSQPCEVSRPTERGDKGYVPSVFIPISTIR", "experiment": "Bio-Layer Interferometry binding, STAT4", "outline": "as §2"}, "[5]": {"test_system": "c-Myc; STAT3 Y705 phosphorylation", "experiment": "Immunoblotting of c-Myc and pSTAT3", "assay_type": "cell-based, human", "conditions": "concentrations as high as 10 μM", "outline": "as §1"}, "MOLM-16 tumors": {"test_system": "MOLM-16 tumors", "experiment": "MOLM-16 xenograft efficacy", "assay_type": "in vivo, NOD/SCID female mice", "conditions": "100 mg/kg twice weekly for 4 weeks", "outline": "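NOD/SCID female mice were injected subcutaneously in 5 mg/ml Matrigel with MOLM-16 (3 × 10^6), SU-DHL-1 (1 × 10^7) or SUP-M2 (1 × 10^7) cells. At about 150 mm3, mice were size-matched and randomised. Test compound or vehicle (10% PEG400 + 90% PBS) was given on the indicated schedules. Tumours were measured 2–3 times weekly, with volume = length×width²/2. TGI was calculated from group medians.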"}, "[6]": {"target": "DNA binding activity of STAT3 (Homo sapiens, UniProt P40763)", "sequence (P40763 whole entry)": "as the sequence (P40763 whole entry) above", "experiment": "STAT3 DNA binding activity assay on nuclear extracts", "assay_type": "cell-based", "conditions": "10 μM, 8 hr, MOLM-16 and SU-DHL-1", "outline": "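Nuclear extraction: cells were swelled 15 min on ice in hypotonic HEPES pH 7.9/10 mM KCl buffer with DTT and phosphatase/protease inhibitors. NP-40 was added (0.5% final), and nuclei were extracted 15 min at 4°C in 0.4 M NaCl HEPES buffer, then cleared at 5,000 × g. ELISA: 5 μg extract was bound 1 hr at room temperature in TransAM STAT ELISA wells. Wells then received STAT antibody (1:1000, 1 hr), HRP secondary (1 hr) and colour development.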"}, "STAT3 [7]": {"target": "T1, STAT3", "experiment": "Bio-Layer Interferometry binding, STAT3", "outline": "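Recombinant human STAT3 was biotinylated and binding measured by Bio-Layer Interferometry for Kd. Selectivity was taken from Kd values against other STATs.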"}, "[8]": {"test_system": "~5500 proteins quantified in each cell line", "experiment": "Multiplexed quantitative proteomics in cell lines", "assay_type": "cell-based, human", "conditions": "10 μM, 2.5 hr, three cell lines, p≤0.05", "outline": "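Cells were exposed to test compound, then analysed by multiplexed quantitative proteomics. Significance was assessed by Student's t-test.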"}, "STAT3 [9]": {"target": "T1, STAT3", "experiment": "Fluorescence polarization", "assay_type": "binding", "outline": "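Competitive fluorescence polarisation assay. Recombinant STAT3 (25 nM) was premixed 5 min with 2.5 nM 5-FAM-labelled STAT3 SH2-domain ligand. The mix was added to serially diluted test compound and read after 1 hr at room temperature. Buffer: 50 mM NaCl, 10 mM HEPES pH 7.5, 1 mM EDTA, 0.01% Triton X-100, 2 mM DTT. IC50 came from nonlinear regression and was converted to Ki.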"}, "STAT3 [10]": {"target": "T1, STAT3", "experiment": "Pharmacodynamics: STAT3 protein in xenograft tumors", "assay_type": "in vivo, NOD/SCID mice bearing human xenograft tumors", "conditions": "100 mg/kg i.v."}, "SU-DHL-1": {"test_system": "SU-DHL-1", "experiment": "RNA-seq analysis, SU-DHL-1", "assay_type": "cell-based, human", "conditions": "SU-DHL-1, 24 hr"}, "[11]": {"test_system": "MOLM-16 and SU-DHL-1 cell lines", "experiment": "Cell cycle analysis by flow cytometry", "assay_type": "cell-based, human", "conditions": "1 μM, 48 hr", "outline": "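After treatment, cells were washed twice in cold PBS and fixed overnight in 50% ethanol. They were stained 1 hr at 4°C with PI (50 μg/ml) plus DNase-free RNase A (0.2 μg/ml), then analysed by flow cytometry.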"}, "MOLM-16 cells": {"test_system": "MOLM-16 cells", "experiment": "RNA-seq analysis, MOLM-16", "assay_type": "cell-based, human", "conditions": "MOLM-16, 24 hr"}, "[12]": {"conditions": "Homo sapiens, MOLM16, 24 h, read-out: IC50, transcriptional activity of STAT3"}, "[13]": {"conditions": "Homo sapiens, read-out: IC50, inhibition of transcriptional activity of STAT3"}}, "note": "pIC50, pKd, pKi: −log10 of the molar value. Read-outs that look alike come from different tables or passages of the source."}
{"smiles": "Nc1cccc2c1CN(C1CCC(=O)NC1=O)C2=O", "note": "(centres unmarked) [lenalidomide, reference compound]", "values": [{"measurement": "pIC50", "setting": "MOLM-16", "result": "~5.40"}, {"measurement": "effect on STAT3 transcriptional activity", "setting": "[1]; MOLM-16 STAT3 reporter, 24 hr", "result": "no significant effect"}, {"measurement": "effect on SD-36-induced depletion of STAT3 protein", "setting": "STAT3 [2]", "result": "blocked"}, {"measurement": "pIC50", "setting": "[3]; Homo sapiens, read-out: IC50, proliferation", "result": "< 5.00"}]}
{"smiles": "CC(=O)N1CC[C@H]2CC[C@@H](C(=O)N[C@@H](CCC(N)=O)C(=O)NC(c3ccccc3)c3ccccc3)N2C(=O)[C@@H](NC(=O)c2cc3cc(C(F)(F)P(=O)(O)O)ccc3[nH]2)C1", "note": "[SI-109, ((2-(((5S,8S,10aR)-3-acetyl-8-(((S)-5-amino-1-(benzhydrylamino)-1,5-dioxopentan-2-yl)carbamoyl)-6-oxodecahydropyrrolo[1,2-a][1,5]diazocin-5-yl)carbamoyl)-1H-indol-5-yl)difluoromethyl)phosphonic acid]", "values": [{"measurement": "pIC50", "setting": "MOLM-16", "result": "~5.52"}, {"measurement": "concentration diminishing STAT3 dimers", "setting": "[4]", "result": "~ 10 μM"}, {"measurement": "pKd", "setting": "STAT1", "result": "5.70 to 6.00"}, {"measurement": "pKd", "setting": "STAT4", "result": "5.70 to 6.00"}, {"measurement": "inhibition of STAT3 Y705 phosphorylation and suppression of c-Myc expression", "setting": "[5]", "result": "ineffective"}, {"measurement": "effect on the growth of MOLM-16 tumors", "setting": "MOLM-16 tumors", "result": "no effect"}, {"measurement": "pIC50", "setting": "[1]; [12]", "result": "~5.00"}, {"measurement": "pIC50", "setting": "[1]; [13]", "result": "~5.52"}, {"measurement": "DNA binding activity of STAT3", "setting": "[6]", "result": "only modestly reduces"}, {"measurement": "pKd", "setting": "STAT3 [7]", "result": "~7.30"}, {"measurement": "binding selectivity for STAT3 over STAT1 and STAT4", "setting": "STAT3 [7]; BLI Kd", "result": "~ 20 fold"}, {"measurement": "proteome-wide selectivity", "setting": "[8]", "result": "no measurable effect"}, {"measurement": "effect on the levels of STAT3 protein", "setting": "STAT3 [2]", "result": "no significant effect"}, {"measurement": "cell lines with moderate growth-inhibitory activity", "setting": "[3]; 18 leukemia and lymphoma cell lines", "result": "1 of these 18"}, {"measurement": "growth-inhibitory activity in a large number of human cancer cell lines", "setting": "[3]; initial testing", "result": "no appreciable growth-inhibitory activity"}, {"measurement": "pKi", "setting": "STAT3 [9]", "result": 8.05}, {"measurement": "effect on protein levels of STAT3 in MOLM-16 tumors", "setting": "STAT3 [10]", "result": "no significant effect"}]}
{"smiles": "NS(=O)(=O)OC[C@@H]1C[C@@H](n2ccc3c(N[C@H]4CCc5ccccc54)ncnc32)C[C@@H]1O", "note": "[MLN4924, reference compound]", "values": [{"measurement": "effect on SD-36-induced depletion of STAT3 protein", "setting": "STAT3 [2]", "result": "blocked"}]}
{"smiles": "CN1C(=O)CCC(N2Cc3c(C#CCCCCCC(=O)N4CC[C@H]5CC[C@@H](C(=O)N[C@@H](CCC(N)=O)C(=O)NC(c6ccccc6)c6ccccc6)N5C(=O)[C@@H](NC(=O)c5cc6cc(C(F)(F)P(=O)(O)O)ccc6[nH]5)C4)cccc3C2=O)C1=O", "note": "(stereo partly drawn) [SD-36Me, ((2-(((5S,8S,10aR)-8-(((S)-5-amino-1-(benzhydrylamino)-1,5-dioxopentan-2-yl)carbamoyl)-3-(8-(2-(1-methyl-2,6-dioxopipehdin-3-yl)-1-oxoisoindolin-4-yl)oct-7-ynoyl)-6-oxodecahydropyrrolo[1,2-a][1,5]diazocin-5-yl)carbamoyl)-1H-indol-5-yl)difluoromethyl)phosphonic acid]", "values": [{"measurement": "genes differentially regulated (≥2-fold, p≤0.05)", "setting": "SU-DHL-1", "result": 28, "unit": "genes"}, {"measurement": "concentration diminishing STAT3 dimers", "setting": "[4]", "result": "~ 10 μM"}, {"measurement": "cell cycle effect", "setting": "[11]", "result": "modest G1 arrest"}, {"measurement": "pIC50", "setting": "[1]; read-out: IC50, transcriptional activity of STAT3, MOLM-16 STAT3-dependent luciferase reporter cell line, 24 hr", "result": "~5.00"}, {"measurement": "effect on the levels of STAT3 protein", "setting": "STAT3 [2]", "result": "no significant effect"}, {"measurement": "genes up- or down-regulated ≥2-fold (p≤0.05), total", "setting": "MOLM-16 cells", "result": 13, "unit": "genes"}, {"measurement": "effect on protein levels of STAT3 in MOLM-16 tumors", "setting": "STAT3 [10]", "result": "no significant effect"}]}
{"smiles": "CN1CC[C@H]2CC[C@@H](C(=O)N[C@@H](CCC(N)=O)C(=O)NCc3ccccc3)N2C(=O)[C@@H](NC(=O)c2cc3cc(C(F)(F)P(=O)(O)O)ccc3[nH]2)C1", "note": "[SI-108, ((2-(((5S,8S,10aR)-8-(((S)-5-amino-1-(benzylamino)-1,5-dioxopentan-2-yl)carbamoyl)-3-methyl-6-oxodecahydropyrrolo[1,2-a][1,5]diazocin-5-yl)carbamoyl)-1H-indol-5-yl)difluoromethyl)phosphonic acid]", "values": [{"measurement": "pIC50", "setting": "[1]; [12]", "result": "~5.00"}, {"measurement": "pIC50", "setting": "[1]; [13]", "result": "~5.52"}, {"measurement": "effect on SD-36-induced depletion of STAT3 protein", "setting": "STAT3 [2]", "result": "blocked"}, {"measurement": "pKi", "setting": "STAT3 [9]", "result": 7.96}]}
{"smiles": "NC(=O)CC[C@H](NC(=O)[C@@H]1CCC2CCCC[C@H](NC(=O)c3cc4cc(C(F)(F)P(=O)(O)O)ccc4[nH]3)C(=O)N21)C(=O)NCc1ccccc1", "note": "(stereo partly drawn) [compound 3, (2-((3S,6S)-3-((S)-5-Amino-1-(benzylamino)-1,5-dioxopentan-2-ylcarbamoyl)-5-oxodecahydropyrrolo[1,2-a]azocin-6-ylcarbamoyl)-1H-indol-5-yl)difluoromethylphosphonic acid]", "values": [{"measurement": "pKi", "setting": "STAT3 [9]", "result": 8.15}, {"measurement": "binding potency relative to compound 2", "setting": "STAT3 [9]; Ki ratio", "result": 5, "unit": "times"}]}
{"smiles": "CC(C)C[C@H](NC(=O)[C@H](CCc1ccccc1)NC(=O)CN1CCOCC1)C(=O)N[C@@H](Cc1ccccc1)C(=O)N[C@@H](CC(C)C)C(=O)[C@@]1(C)CO1", "note": "[carfilzomib, reference compound]", "values": [{"measurement": "effect on SD-36-induced depletion of STAT3 protein", "setting": "STAT3 [2]", "result": "blocked"}]}
{"smiles": "NC(=O)CC[C@H](NC(=O)[C@@H]1CCC2CCCC[C@H](NC(=O)c3cc4cc(OP(=O)(O)O)ccc4[nH]3)C(=O)N21)C(=O)NCc1ccccc1", "note": "(stereo partly drawn) [compound 2, 2-((3S,6S)-3-((S)-5-Amino-1-(benzylamino)-1,5-dioxopentan-2-ylcarbamoyl)-5-oxodecahydropyrrolo[1,2-a]azocin-6-ylcarbamoyl)-1H-indol-5-yl dihydrogen phosphate]", "values": [{"measurement": "suppressing STAT3 activity in cells", "setting": "[1]; cells", "result": "ineffective"}, {"measurement": "pKi", "setting": "STAT3 [9]", "result": 7.41}]}
